Laboratory results from PMC7398146 (The Journal of General Physiology, 2020).

Columns and labels:
hKV7.2/3 = hKV7.2/3 (Homo sapiens, UniProt O43525+O43526); experiment: Two-electrode voltage clamp, hKV7.2/3 in Xenopus oocytes; assay type: cell-based; conditions: for effect on maximal conductance GMAX (in words) / shift of V50 (in words): 10 µM and 100 µM
Method in brief: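 hKV7.2 and hKV7.3 cRNA (2.5 ng each) were coinjected into Xenopus oocytes, held 2–4 d at 8°C or 16°C, and clamped with two electrodes at rt in HEPES saline, pH 7.4. Holding −80 mV; 2-s steps from −100 to +50 mV in 10-mV increments; tail −30 mV. Boltzmann G(V) fits per oocyte gave ΔV50 and GMAX change. A Hill fit across concentrations gave EC50. Current fold increase was taken per test voltage; mean ± SEM.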

[1] = target: hKV7.2_W236L/hKV7.3_W265L (Homo sapiens, UniProt O43525+O43526, A315T/W236L/W265L); experiment: Two-electrode voltage clamp, tryptophan mutant heteromer; assay type: cell-based; conditions: 3 µM
Method in brief: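 Human KV7 cRNA (2.5–50 ng per oocyte; mutants made by site-directed mutagenesis) was injected into Xenopus oocytes, which were kept 2–4 d at 8°C or 16°C. Two-electrode clamp was run at rt in 88 mM NaCl/1 mM KCl/15 mM HEPES saline, pH 7.4. Holding −80 mV; 2-s steps from −100 to +50 mV; tail −30 mV. Tail-current Boltzmann G(V) fits used a shared slope, giving per-oocyte ΔV50 and GMAX change; mean ± SEM.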

hKV7.1 = hKV7.1 (Homo sapiens, UniProt P51787); conditions: ref Schenzer et al., 2005; cited from earlier work
[2] = 10 µM, analogues compared with ARA-S

hKV7.1, sequence (P51787 whole entry): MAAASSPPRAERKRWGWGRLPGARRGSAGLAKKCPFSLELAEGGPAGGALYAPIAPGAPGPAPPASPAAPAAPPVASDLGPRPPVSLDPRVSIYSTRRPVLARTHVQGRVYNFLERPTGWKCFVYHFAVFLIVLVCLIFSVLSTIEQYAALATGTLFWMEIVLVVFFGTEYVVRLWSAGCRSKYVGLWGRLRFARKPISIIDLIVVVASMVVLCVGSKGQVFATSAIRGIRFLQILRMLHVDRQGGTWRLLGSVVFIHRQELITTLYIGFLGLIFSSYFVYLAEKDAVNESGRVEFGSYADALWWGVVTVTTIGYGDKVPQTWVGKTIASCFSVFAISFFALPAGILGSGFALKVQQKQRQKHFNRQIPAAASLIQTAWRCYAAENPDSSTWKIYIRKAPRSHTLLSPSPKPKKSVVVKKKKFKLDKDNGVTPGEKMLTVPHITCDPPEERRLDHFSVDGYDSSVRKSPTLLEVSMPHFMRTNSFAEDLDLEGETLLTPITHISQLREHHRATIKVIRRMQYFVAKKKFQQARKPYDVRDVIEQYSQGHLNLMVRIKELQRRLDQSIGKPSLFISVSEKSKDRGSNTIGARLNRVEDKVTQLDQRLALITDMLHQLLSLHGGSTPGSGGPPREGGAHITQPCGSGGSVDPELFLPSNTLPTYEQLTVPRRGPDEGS

CCCCC/C=C\C/C=C\C/C=C\C/C=C\CCCC(=O)OC(CO)CO [2-AG, 2-arachidonoylglycerol]
effect on maximal conductance GMAX (in words) (hKV7.2/3): no effect | shift of V50 (in words) (hKV7.2/3): no effect

CCOC(=O)Nc1ccc(NCc2ccc(F)cc2)cc1N [retigabine]
current fold increase at −60 mV (hKV7.2/3; 1 µM alone): three- to fourfold | increase in GMAX (hKV7.2/3; 1 µM alone): did not affect | shift in V50 (ΔV50) (hKV7.2/3; 1 µM alone): −8.1 ± 0.7 mV | ΔV50:MAX (maximal shift in V50) (hKV7.2/3; from concentration-response curve): −35 mV | sensitivity (shift in V50) [1]: insensitive | sensitivity of the channel (hKV7.1): insensitive

CCCCC/C=C\C/C=C\C/C=C\C/C=C\CCCC(=O)NCCO [AEA, N-arachidonoylethanolamine]
effect on maximal conductance GMAX (in words) (hKV7.2/3): no effect | shift of V50 (in words) (hKV7.2/3): no effect

CCCCC/C=C\C/C=C\C/C=C\C/C=C\CCCC(=O)N[C@H](CO)C(=O)O (single isomer, unassigned) [D enantiomer of ARA-S, N-arachidonoyl-D-serine]
effect on GMAX (in words) (hKV7.2/3; [2]): comparable | effect on V50 (in words) (hKV7.2/3; [2]): comparable
